Measurements from different studies.
Sample: plasma

| SMILES | system | conditions | quantity | value |
| --- | --- | --- | --- | --- |
| O=C(COc1ccc(Cl)cc1)NC12CC(c3nnc([C@H]4C[C@@H](OC(F)(F)F)C4)o3)(C1)C2 | human | oral, 145 mg, multiple doses, once daily, steady state, healthy volunteers | AUC | 141 µM·h |
| COc1ccc(-c2c(Nc3ccccn3)[nH]c3c(C4=CCCCC4)c(-c4ccccc4)nn3c2=O)cc1 | human | oral, 200 mg once daily, multiple doses, steady state, patients | AUC(0-t) | 108000 ng·h/mL |
| CC(C)n1c(C2CCNCC2)nc2c([N+](=O)[O-])c(Br)c(Br)cc21 | human | oral, 150 mg, patients | AUC(0-t) | 2880 ng·h/mL |
| C=CC(=O)NC1CCN(c2ncc3ncnc(Nc4ccc(Oc5ccc6c(c5)ncn6C)c(C)c4)c3n2)CC1 | male human | intravenous, 100 µg, single dose, healthy volunteers | AUC(0-inf) | 0.00269 µM·h |
| COc1ccc2c(c1)CN(C(=O)CCN1CCC(Cc3ccccc3)CC1)CC[S@@+]2[O-] | male human | intravenous, 0.6 mg/kg, healthy volunteers | AUC(0-inf) | 3240 ng·h/mL |
| COc1ccc(F)cc1C(=O)NCc1ccc(-c2nn([C@@H](C)C(F)(F)F)c(N)c2C(N)=O)cc1 | human | oral, 200 mg, single dose, fasted | AUC(0-inf) | 90200 ng·h/mL |
| OC[C@H]1O[C@@H](c2cc(Cc3ccc(C4CC4)cc3)c(Cl)c3c2CCO3)[C@H](O)[C@@H](O)[C@@H]1O | human | oral, 0.3 mg, single dose, fed | AUC(0-inf) | 31 ng·h/mL |
| CC(=O)N(C)[C@H]1CCN(C(=O)c2cnc3c(c2)C[C@](C)(c2ccc(F)cc2)N3)C1 | male human | oral, 30 mg, multiple doses, once daily | AUC(0-inf) | 3.99 µM·h |
| CC(C)c1nc(N(C)S(C)(=O)=O)nc(-c2ccc(F)cc2)c1/C=C/[C@@H](O)C[C@@H](O)CC(=O)O | human | oral, 10 mg, single dose, healthy volunteers | AUC(0-inf) | 36.7 ng·h/mL |
